Tested on: HEK-293T
Assay: Multiplex assay against HEK293T
Assay type: toxicity, cell-based
Conditions: human
Summary of the method: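 Cells were classed with CellPathfinder machine-learning gating, first as Hoechst high-intensity objects or normal cells, then (normal cells) as healthy, pyknosed or fragmented nuclei, and finally (pyknosed cells) as mitotic or apoptotic. Staining of live cells at seeding used Hoechst33342, BioTracker Green Microtubule Cytoskeleton Dye, MitoTracker Red and Annexin V Alexa Fluor 680, with imaging on a CQ1 microscope at 37°C and 5% CO2 after compound addition. Tubulin, mitochondrial-mass and membrane-permeability phenotypes are per cents of healthy-nucleus cells.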

[1] = 12 h, 10 µM, compound concentration 10 uM, replicate 1
[2] = 12 h, 10 µM, compound concentration 10 uM, replicate 2
[3] = 24 h, 1 µM, compound concentration 1 uM, replicate 1
[4] = 24 h, 1 µM, compound concentration 1 uM, replicate 2
[5] = 24 h, 10 µM, compound concentration 10 uM, replicate 1
[6] = 24 h, 10 µM, compound concentration 10 uM, replicate 2
[7] = 48 h, 1 µM, compound concentration 1 uM, replicate 1
[8] = 48 h, 1 µM, compound concentration 1 uM, replicate 2
[9] = 48 h, 10 µM, compound concentration 10 uM, replicate 1
[10] = 48 h, 10 µM, compound concentration 10 uM, replicate 2

For Cc1ccc(-c2ccc(F)cc2COc2ccc(CCC(=O)O)cc2)cc1, the “Population Fragmented Nuclei (%)” value [1] was 10%, the “Population Healthy Nuclei (%)” value [1] was 79% and the “Population Hoechst High Intensity Objects (%)” value [1] was 7%. For the same molecule, the “Population Mitochondria Different-Phenotype (%)” value [1] was 46%, the “Population Mitotic Cells (%)” value [1] was 67% and the “Population Normal (%)” value [1] was 92%. The “Population Pyknosed Nuclei (%)” value [1] was 10%, the “Population Tubulin-Different-Phenotype (%)” value [1] was 33% and the “Total Cell Count” value [1] was 329. For the same molecule, the “Population Apoptotic (%)” value [2] was 42%, the “Population Fragmented Nuclei (%)” value [2] was 7% and the “Population Healthy Nuclei (%)” value [2] was 83%. The “Population Hoechst High Intensity Objects (%)” value [2] was 6%, the “Population Mitochondria Different-Phenotype (%)” value [2] was 58% and the “Population Mitotic Cells (%)” value [2] was 57%. The “Population Normal (%)” value [2] was 93%, the “Population Pyknosed Nuclei (%)” value [2] was 9% and the “Population Tubulin-Different-Phenotype (%)” value [2] was 15%. For the same molecule, the “Total Cell Count” value [2] was 396, the “Population Apoptotic (%)” value [3] was 16% and the “Population Fragmented Nuclei (%)” value [3] was 10%. The “Population Healthy Nuclei (%)” value [3] was 82%, the “Population Hoechst High Intensity Objects (%)” value [3] was 3% and the “Population Mitochondria Different-Phenotype (%)” value [3] was 16%. For the same molecule, the “Population Mitotic Cells (%)” value [3] was 84%, the “Population Normal (%)” value [3] was 96% and the “Population Pyknosed Nuclei (%)” value [3] was 7%. The “Population Tubulin-Different-Phenotype (%)” value [3] was 10%, the “Total Cell Count” value [3] was 688 and the “Population Apoptotic (%)” value [4] was 52%. The “Population Fragmented Nuclei (%)” value [4] was 9%, the “Population Healthy Nuclei (%)” value [4] was 80% and the “Population Hoechst High Intensity Objects (%)” value [4] was 7%. The “Population Mitochondria Different-Phenotype (%)” value [4] was 33%, the “Population Mitotic Cells (%)” value [4] was 47% and the “Population Normal (%)” value [4] was 92%. For the same molecule, the “Population Pyknosed Nuclei (%)” value [4] was 9%, the “Population Tubulin-Different-Phenotype (%)” value [4] was 13% and the “Total Cell Count” value [4] was 445. The “Population Apoptotic (%)” value [5] was 36%, the “Population Fragmented Nuclei (%)” value [5] was 11% and the “Population Healthy Nuclei (%)” value [5] was 76%. For the same molecule, the “Population Hoechst High Intensity Objects (%)” value [5] was 5%, the “Population Mitochondria Different-Phenotype (%)” value [5] was 30% and the “Population Mitotic Cells (%)” value [5] was 63%. The “Population Normal (%)” value [5] was 94%, the “Population Tubulin-Different-Phenotype (%)” value [5] was 18% and the “Total Cell Count” value [5] was 397. The “Population Apoptotic (%)” value [6] was 51%, the “Population Fragmented Nuclei (%)” value [6] was 6% and the “Population Healthy Nuclei (%)” value [6] was 87%. The “Population Hoechst High Intensity Objects (%)” value [6] was 3%, the “Population Mitochondria Different-Phenotype (%)” value [6] was 37% and the “Population Mitotic Cells (%)” value [6] was 48%. The “Population Normal (%)” value [6] was 96%, the “Population Pyknosed Nuclei (%)” value [6] was 6% and the “Population Tubulin-Different-Phenotype (%)” value [6] was 13%. The “Total Cell Count” value [6] was 461, the “Population Apoptotic (%)” value [7] was 17% and the “Population Fragmented Nuclei (%)” value [7] was 15%. For the same molecule, the “Population Healthy Nuclei (%)” value [7] was 79%, the “Population Hoechst High Intensity Objects (%)” value [7] was 1% and the “Population Mitochondria Different-Phenotype (%)” value [7] was 7%. For the same molecule, the “Population Mitotic Cells (%)” value [7] was 82%, the “Population Normal (%)” value [7] was 98% and the “Population Pyknosed Nuclei (%)” value [7] was 5%. The “Population Tubulin-Different-Phenotype (%)” value [7] was 8%, the “Total Cell Count” value [7] was 1149 and the “Population Apoptotic (%)” value [8] was 36%. The “Population Fragmented Nuclei (%)” value [8] was 14%, the “Population Healthy Nuclei (%)” value [8] was 77% and the “Population Mitochondria Different-Phenotype (%)” value [8] was 18%. For the same molecule, the “Population Mitotic Cells (%)” value [8] was 63%, the “Population Normal (%)” value [8] was 97% and the “Population Pyknosed Nuclei (%)” value [8] was 8%. The “Population Tubulin-Different-Phenotype (%)” value [8] was 9%, the “Total Cell Count” value [8] was 631 and the “Population Apoptotic (%)” value [9] was 24%. The “Population Fragmented Nuclei (%)” value [9] was 12%, the “Population Healthy Nuclei (%)” value [9] was 78% and the “Population Mitochondria Different-Phenotype (%)” value [9] was 17%. For the same molecule, the “Population Mitotic Cells (%)” value [9] was 75%, the “Population Normal (%)” value [9] was 97% and the “Population Pyknosed Nuclei (%)” value [9] was 8%. For the same molecule, the “Population Tubulin-Different-Phenotype (%)” value [9] was 9%, the “Total Cell Count” value [9] was 713 and the “Population Apoptotic (%)” value [10] was 31%. For the same molecule, the “Population Fragmented Nuclei (%)” value [10] was 15%, the “Population Healthy Nuclei (%)” value [10] was 79% and the “Population Hoechst High Intensity Objects (%)” value [10] was 4%. The “Population Mitochondria Different-Phenotype (%)” value [10] was 16%, the “Population Mitotic Cells (%)” value [10] was 68% and the “Population Normal (%)” value [10] was 95%. For the same molecule, the “Population Pyknosed Nuclei (%)” value [10] was 5%, the “Population Tubulin-Different-Phenotype (%)” value [10] was 8% and the “Total Cell Count” value [10] was 702.
